# Screening results (PubChem BioAssay)
# SENP7 block: blocks the human protease SENP7; hit rate 1.5% among 330,000; Q9BQF6; recombinant SENP7, Z-RLRGG-aminoluciferin luminescence, 40 min; inhibition, % at 5 µM;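 active = inhibition above about 50% at the single test dose, limit read from the data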
# Target sequence (Q9BQF6 706-1050 limits assumed): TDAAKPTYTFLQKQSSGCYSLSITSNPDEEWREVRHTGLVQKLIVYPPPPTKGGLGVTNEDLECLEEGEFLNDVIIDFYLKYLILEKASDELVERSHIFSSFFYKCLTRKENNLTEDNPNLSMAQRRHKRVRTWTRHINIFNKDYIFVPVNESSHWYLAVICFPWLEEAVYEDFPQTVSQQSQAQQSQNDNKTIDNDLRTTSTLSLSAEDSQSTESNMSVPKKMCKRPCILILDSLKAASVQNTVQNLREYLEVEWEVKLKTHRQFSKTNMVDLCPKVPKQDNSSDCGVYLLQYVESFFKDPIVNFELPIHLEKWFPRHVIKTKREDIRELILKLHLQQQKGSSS
# SENP8 block-1: SENP8 protease inhibition; hit rate 1.2% among 330,000; purified SENP8, Z-RLRGG-aminoluciferin cleavage, luminescence; Q96LD8; inhibition, % at 10 µM; in the data active = inhibition above about 50%
# SENP6 inh: SENP6 protease inhibition | inhibition, % at 10 µM | Recombinant SENP6 catalytic domain, aminoluciferin luminescence | hit rate 1.8% among 330,000;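 active = inhibition above about 50% at the single tested dose, limit read from the data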
# SENP1 inh: blocks the human SENP1 SUMO protease catalytic domain | Q9P0U3 | recombinant SENP1 catalytic domain, CyPet-SUMO1-YPet FRET cleavage | inhibition, % at 10 µM | hit rate 0.21% among 360,000;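 active = inhibition at least 30% at 10 µM, raw YFP signal under a set limit, fluorescence ratio 0.5 to 1.5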
# Target sequence (Q9P0U3 419-644 limits assumed): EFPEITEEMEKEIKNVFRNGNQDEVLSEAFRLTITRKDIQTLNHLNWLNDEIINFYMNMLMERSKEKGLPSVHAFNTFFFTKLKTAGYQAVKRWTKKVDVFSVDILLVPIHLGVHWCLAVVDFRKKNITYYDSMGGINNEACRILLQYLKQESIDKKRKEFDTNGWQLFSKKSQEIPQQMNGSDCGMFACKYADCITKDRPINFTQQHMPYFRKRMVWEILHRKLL
#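 Assay system: hSENP1 catalytic domain, recombinant. Amount: SENP1 enzyme, 20 pM final. Schedule: 50 min reaction, RT, dark. Technique: FRET, CFP and YFP emission. Control set: no-enzyme wells low, DMSO-plus-enzyme wells high control.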
# SENP8 block-2: SENP8 (human) protease inhibition. Q96LD8. recombinant SENP8, Nedd8 substrate fluorescence. inhibition, % at 20 µM. hit rate 0.64% among 360,000. AID 602440; in the data active = inhibition mostly above about 40%, no sharp cut-off; inactive = mostly below about 27%
# Platelet DG rel: modulates dense granule release in human platelets | human platelet-rich plasma, SFLLRN dense granule ATP release, luminescence | inhibition, %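 (compounds screened at 7.5 µM in platelet-rich plasma)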 | hit rate 0.22% among 300,000;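 active = mean replicate score, as percent of positive control, at or above 50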
# SENP8 inh conf: confirmation of human SENP8 protease inhibitors. shares compounds with SENP8 block-2. purified SENP8, Nedd8-AMC/pro-Nedd8 cleavage fluorescence, 30 min. inhibition, % at 25 µM. hit rate 15% among 1,400. AID 624319; in the data active = inhibition mostly above about 39%, no sharp cut-off; inactive = mostly below about 34%
# Hits are given with their value; – = inactive; · = no result given. A selection: hits, their analogues and other compounds. The true share with any hit is near 2.6%.
SMILES,SENP7 block,SENP8 block-1,SENP6 inh,SENP1 inh,SENP8 block-2,Platelet DG rel,SENP8 inh conf
Cc1[nH]n(C(N)=S)c(=O)c1C(c1ccccc1)C(C#N)C#N (stereo not given),–,–,–,–,–,–,·
COc1cccc(OCCNc2cc(N3CCCCC3)ccc2[N+](=O)[O-])c1,–,–,–,–,60,–,–
CSc1ccccc1NC(=O)CN(C)C(C)C(=O)NC(=O)NC1CCCCC1 (stereo not given),–,–,–,–,–,–,·
COc1cccc2c1OC1(C)CC2NC(=O)N1c1cccc(C(=O)N2CCN(c3ccccc3)CC2)c1 (stereo not given),–,–,–,–,–,–,·
Cc1ccccc1C1=C/C(=C(\SS/C(C(=O)c2ccc(OCC(=O)O)c(Cl)c2Cl)=C2\C=C(c3ccccc3C)SS2)C(=O)c2ccc(OCC(=O)O)c(Cl)c2Cl)SS1,·,·,·,–,41.0,·,55.6
C/C(=N\NC(=O)c1cc(-c2ccccn2)nc2ccccc12)c1cccc([N+](=O)[O-])c1,–,–,–,–,–,–,·
Brc1ccc(-c2noc(C3CCCCC3)n2)cc1,–,–,–,–,–,–,·
Cc1cc(NC2=CC(=O)C(=O)c3ccccc32)no1,·,·,·,–,–,·,·
CC(C)=CCC/C(C)=C/COc1c2occc2cc2ccc(=O)oc12,–,–,–,–,57,·,–
O=C(Nc1ccccc1F)c1ccc(CNS(=O)(=O)c2cccc(C(F)(F)F)c2)cc1,–,–,–,–,47.5,–,–
CCc1ccc(NC(=S)N2CCCCCCC2)cc1,–,–,–,–,–,–,·
CC(c1nc2ccccc2c(=O)[nH]1)N1CCCN(S(=O)(=O)c2ccc(F)cc2)CC1 (stereo not given),–,–,–,–,–,·,·
O=C(Cc1cccc(NC(=O)C2CCCN(C(=O)C3CCCCC3)C2)c1)Nc1ccc(C(=O)N2CCOCC2)cc1 (stereo not given),·,·,·,–,–,·,·
O=[N+]([O-])c1ccc(S(=O)(=O)Nc2nc(-c3ccccc3)cs2)cc1,–,–,–,–,–,–,·
COc1ccc(S(=O)(=O)Oc2ccc3ccccc3c2)cc1,–,–,–,–,–,–,·
Cc1cc2ccccn2c1C(=O)c1ccccc1F,–,–,–,–,41,–,–
CCC(C)Nc1nc(N)c([N+](=O)[O-])c(Nc2cc(OC)ccc2OC)n1 (stereo not given),–,–,–,–,45.2,–,–
CCCCCCCCOc1ccc(C(=O)O)cc1,–,–,–,–,–,·,·
C/C(=N\NC(=O)c1ccc(Cl)cc1)c1ccccn1,–,–,–,–,–,–,·
S=c1nc(C2COc3ccccc3O2)[nH][nH]1 (stereo not given),–,–,–,–,–,–,·
Cc1ccc(S(=O)(=O)N2CCOCC2)cc1C(=O)OCC(=O)N1CCc2ccccc2C1,·,·,·,–,51.1,–,–
O=[N+]([O-])c1cc(Cl)ccc1NCCNc1ncc(C(F)(F)F)cc1Cl,–,–,–,–,43,–,–
COc1ccc(N/C=C/C(=O)c2ccc(C)cc2)c([N+](=O)[O-])c1,–,–,–,–,44.5,–,–
Cc1nn(-c2ccccc2)c(C)c1C(=O)OCC(=O)N(C)c1c(N)n(Cc2ccccc2)c(=O)[nH]c1=O,–,–,–,–,–,–,·
O=C(N/N=C/CCc1ccccc1)c1ccccc1,–,–,–,–,47,–,–
SMILES,SENP7 block,SENP8 block-1,SENP6 inh,SENP1 inh,SENP8 block-2,Platelet DG rel,SENP8 inh conf
O=C(CC(c1ccccc1)c1ccccc1)NCc1cccnc1,–,–,–,–,40.6,–,–
CN(C)c1ccc(NC(=O)CN2CCC(N3CCCCC3)CC2)cc1,–,–,–,–,41.6,–,–
COc1cccc(NC(=S)NC(=O)Cc2ccccc2)c1,–,–,–,–,–,–,·
COC(=O)c1cc(C(=O)c2ccc(C(C)(C)C)cc2)c[nH]1,–,–,–,–,–,–,·
O=C(CCO)c1ccc(O)cc1,–,–,–,–,44.4,–,–
CCOc1ccc(N(CC(=O)NCc2ccccc2)S(C)(=O)=O)cc1,–,–,–,–,48,–,–
C=CCN(C(=O)c1csnn1)C(C(=O)NCc1ccccc1)c1ccccc1F (stereo not given),–,–,–,–,–,–,·
CC(=O)Nc1ccc(S(=O)(=O)N2CCN(C(=O)CCC3CCCC3)CC2)cc1,–,–,–,–,45.5,–,–
CC(Nc1cc(N2CCCC2)ccc1[N+](=O)[O-])c1ccccc1 (stereo not given),–,–,–,–,45,·,–
NC(=S)Nc1cc2ccccc2c2ccccc12,–,–,–,–,–,–,·
COc1ccc(CCN(C)C(=O)C2CC(=O)N(Cc3ccc(C)cc3)C2)cc1OC (stereo not given),–,–,–,–,–,·,·
COc1cccc(N/N=C/c2cccc(Br)c2O)c1,–,–,–,–,–,–,·
CC1=NN(c2ccccc2)C(=O)C1C=Nc1ccc(N(C)C)cc1 (stereo not given),–,–,–,–,16.6,–,–
Cc1c(C)n(C)c2ccc(C(=O)NCc3cccs3)cc12,–,–,–,–,–,–,·
O=c1c2c3c(sc2nc2n1CCCC2)CCC3,–,–,–,–,–,–,·
CC(=O)/C(=N/Nc1ccccc1[N+](=O)[O-])N1CCCc2ccccc21,–,–,–,–,40.6,–,–
O=C(CCl)N1c2ccccc2CCc2ccccc21,–,–,–,–,–,–,·
O=[N+]([O-])c1ccc(Cl)cc1NCc1cccnc1,–,–,–,–,50.9,–,–
Cc1ccc(C2NNC(=O)C2NC(=O)c2ccccc2)cc1 (stereo not given),–,–,–,–,64.0,–,–
O=c1[nH]c(CN2CCN(c3ccccn3)CC2)nc2c(Br)cc(Br)cc12,–,–,–,–,44.4,–,–
COc1cc(C(c2c(C)[nH][nH]c2=O)c2c(C)[nH][nH]c2=O)ccc1OS(=O)(=O)c1ccccc1,–,–,–,–,41.8,–,–
COc1cc2c(cc1NC(=O)CN(C)Cc1cccc(OC)c1OC)oc1ccccc12,–,–,–,–,–,–,·
CN(C)C=Nc1nonc1N,–,–,–,–,45.3,–,–
CCOCCCNC(=S)N1CCC(NC(=O)c2ccco2)CC1,–,–,–,–,–,–,·
O=Cc1cn(CC(=O)N2CCCCC2)c2ccccc12,–,–,–,–,–,–,·
Cc1ccc(NC(=O)NC2(C(=O)NCc3ccco3)CCCCC2)cc1,–,–,–,–,40.1,–,–
COc1cc(OC)cc(C(=O)NC(=S)Nc2ccc(N3CCCC3)cc2)c1,–,–,–,–,43.1,–,–
CN(C(=S)Nc1cccnc1)c1ccc(O)cc1,·,·,·,–,40,–,–
COc1ccccc1N1CCN(C(=O)Nc2ccc([N+](=O)[O-])cc2)CC1,–,–,–,–,–,–,·
